Results taken from ChEMBL document CHEMBL2440049, “A structurally simplified analogue of geldanamycin exhibits neuroprotective activity” (ACS Med Chem Lett, 2013).
Active and inactive are the calls of the source. The rule behind the calls is not given here.

Key:
Homo sapiens [1] = organism: Homo sapiens; test: Antioxidant activity in human Friedreich's ataxia lymphocytes assessed as suppression of DEM-induced lipid peroxidation at 1 uM after overnight incubation by flow cytometric analysis relative to untreated control; assay type: functional
How it was run: (§1)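 FRDA lymphocytes treated with compound at 1, 5 or 10 μM, then stressed with DEM. Lipid peroxidation probed with C11-BODIPY581/591; oxidized green fluorescence, median intensity, measured by flow cytometry and compared with untreated control. Results given as % scavenging activity; mean ± SEM, n = 3.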

Homo sapiens [2] = organism: Homo sapiens; test: Antioxidant activity in human Friedreich's ataxia lymphocytes assessed as suppression of DEM-induced lipid peroxidation at 5 uM after overnight incubation by flow cytometric analysis relative to untreated control; assay type: functional; how it was run: as §1
[3] = Cytoprotective activity in human Friedreich's ataxia lymphocytes assessed as reduction in DEM-induced oxidative stress at 0.1 uM preincubated for 16 hrs prior to DEM-stimulation measured after 6 hrs by trypan blue exclusion assay relative to untreated control; assay type: functional; design: scale not given: the % may be the effect or the level left
How it was run: (§2)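 FRDA lymphocytes treated with compound at 0.1–5 μM, then oxidatively stressed with diethyl maleate to deplete glutathione. Viability set to 100% for untreated cells. Mean ± SEM of three independent experiments run in duplicate.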

Homo sapiens [4] = organism: Homo sapiens; test: Antioxidant activity in human Friedreich's ataxia lymphocytes assessed as suppression of DEM-induced lipid peroxidation at 10 uM after overnight incubation by flow cytometric analysis relative to untreated control; assay type: functional; how it was run: as §1
[5] = Cytoprotective activity in human Friedreich's ataxia lymphocytes assessed as reduction in DEM-induced oxidative stress at 2.5 uM preincubated for 16 hrs prior to DEM-stimulation measured after 6 hrs by trypan blue exclusion assay relative to untreated control; assay type: functional; design: scale not given: the % may be the effect or the level left; how it was run: as §2
Homo sapiens [6] = organism: Homo sapiens; test: Antioxidant activity in human Friedreich's ataxia lymphocytes assessed as suppression of DEM-induced ROS production at 5 to 10 uM preincubated for 16 hrs prior to DEM-stimulation measured after 80 mins by flow cytometric analysis; assay type: functional
How it was run: (§3)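 FRDA lymphocytes pretreated 16 h with compound (5 and 10 μM), then 5 mM diethyl maleate for 80 min to deplete glutathione. Cells washed, resuspended in PBS with 20 mM glucose, loaded with 10 μM DCFH-DA for 20 min. DCF fluorescence read by flow cytometry, 488 nm excitation, 530 ± 15 nm emission, 10,000 events. Expressed as % ROS scavenging; mean ± SEM, n = 3.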

Homo sapiens [7] = organism: Homo sapiens; test: Cytoprotective activity in DEM-stimulated human Friedreich's ataxia lymphocytes assessed as cells with intact mitochondrial membrane potential at 5 uM preincubated for 16 hrs prior to DEM-stimulation measured after 140 mins by TMRM dye-based flow cytometric analysis (reference value: 92%); assay type: functional
[8] = Cytoprotective activity in human Friedreich's ataxia lymphocytes assessed as reduction in DEM-induced oxidative stress at 0.5 uM preincubated for 16 hrs prior to DEM-stimulation measured after 6 hrs by trypan blue exclusion assay relative to untreated control; assay type: functional; design: scale not given: the % may be the effect or the level left; how it was run: as §2
[9] = Cytoprotective activity in human Friedreich's ataxia lymphocytes assessed as reduction in DEM-induced oxidative stress at 5 uM preincubated for 16 hrs prior to DEM-stimulation measured after 6 hrs by trypan blue exclusion assay relative to untreated control; assay type: functional; design: scale not given: the % may be the effect or the level left; how it was run: as §2
Homo sapiens [10] = organism: Homo sapiens; test: Antioxidant activity in human Friedreich's ataxia lymphocytes assessed as suppression of DEM-induced ROS production preincubated for 16 hrs prior to DEM-stimulation measured after 80 mins by flow cytometric analysis; assay type: functional; how it was run: as §3
[11] = target: Amyloid-beta precursor protein (Homo sapiens) (UniProt P05067); test: Neuroprotective activity in differentiated human SH-SY5Y cells assessed as decrease in amyloid beta (1 to 42)-induced neurotoxicity incubated overnight prior to amyloid beta (1 to 42)-stimulation measured after 48 hrs by WST-1 assay; assay type: functional, cell-based
Chain of Amyloid-beta precursor protein (Homo sapiens) (P05067 whole entry): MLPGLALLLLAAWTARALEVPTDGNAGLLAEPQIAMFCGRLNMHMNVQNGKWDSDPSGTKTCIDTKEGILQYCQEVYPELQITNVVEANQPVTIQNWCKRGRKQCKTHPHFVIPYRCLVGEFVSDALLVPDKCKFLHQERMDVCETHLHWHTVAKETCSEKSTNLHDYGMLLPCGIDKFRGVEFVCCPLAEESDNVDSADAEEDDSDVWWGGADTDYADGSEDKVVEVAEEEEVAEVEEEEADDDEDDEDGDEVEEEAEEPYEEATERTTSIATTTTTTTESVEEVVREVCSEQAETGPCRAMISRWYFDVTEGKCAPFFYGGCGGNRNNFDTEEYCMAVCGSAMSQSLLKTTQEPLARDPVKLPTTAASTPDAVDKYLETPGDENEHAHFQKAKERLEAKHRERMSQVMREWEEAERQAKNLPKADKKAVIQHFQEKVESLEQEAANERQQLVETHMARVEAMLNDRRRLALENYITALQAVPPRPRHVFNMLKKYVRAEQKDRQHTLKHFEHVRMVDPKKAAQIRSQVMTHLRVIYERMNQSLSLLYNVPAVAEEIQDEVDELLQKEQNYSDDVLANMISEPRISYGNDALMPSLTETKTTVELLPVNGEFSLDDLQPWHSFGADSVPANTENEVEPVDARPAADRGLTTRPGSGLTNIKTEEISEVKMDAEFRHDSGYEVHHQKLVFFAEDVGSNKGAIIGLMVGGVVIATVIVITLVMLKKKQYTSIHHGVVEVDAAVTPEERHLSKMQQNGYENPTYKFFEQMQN

[12] = target: Heat shock protein HSP 90-beta (Homo sapiens) (UniProt P08238); test: Inhibition of HSP90 in human BT474 cells expressing HER2 assessed as increase in HSP90 protein level at 0.5 to 5 uM after 24 hrs by chemiluminescence assay; assay type: cell-based; details: BT-474
Chain of Heat shock protein HSP 90-beta (Homo sapiens) (P08238 whole entry): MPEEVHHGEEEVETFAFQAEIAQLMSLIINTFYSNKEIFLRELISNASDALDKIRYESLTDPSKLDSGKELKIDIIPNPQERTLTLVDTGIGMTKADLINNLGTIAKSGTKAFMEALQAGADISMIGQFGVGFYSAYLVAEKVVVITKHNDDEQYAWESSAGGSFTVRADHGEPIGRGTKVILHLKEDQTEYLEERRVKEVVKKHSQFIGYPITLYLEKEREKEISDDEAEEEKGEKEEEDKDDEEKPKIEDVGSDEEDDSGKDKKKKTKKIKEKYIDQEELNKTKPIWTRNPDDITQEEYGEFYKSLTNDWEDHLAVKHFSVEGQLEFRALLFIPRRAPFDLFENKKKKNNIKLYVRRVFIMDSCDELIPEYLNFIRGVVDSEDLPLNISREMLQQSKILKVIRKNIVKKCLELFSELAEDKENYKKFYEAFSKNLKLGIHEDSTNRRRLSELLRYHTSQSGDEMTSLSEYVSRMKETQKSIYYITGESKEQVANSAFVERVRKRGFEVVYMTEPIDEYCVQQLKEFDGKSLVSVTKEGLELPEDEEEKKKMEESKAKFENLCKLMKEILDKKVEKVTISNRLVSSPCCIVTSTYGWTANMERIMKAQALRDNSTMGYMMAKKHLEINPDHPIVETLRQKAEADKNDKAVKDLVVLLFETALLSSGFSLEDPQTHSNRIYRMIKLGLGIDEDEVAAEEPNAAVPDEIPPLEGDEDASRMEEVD

[13] = target: Heat shock protein HSP 90-beta (Homo sapiens) (UniProt P08238); test: Inhibition of HSP90 in human BT474 cells expressing HER2 assessed as HER2 protein degradation at 0.5 to 25 uM after 24 hrs by chemiluminescence assay; assay type: cell-based; details: BT-474
BT-474 [14] = test: Cytotoxicity against human BT474 cells at 5 to 20 uM after 48 hrs by WST-1 assay; assay type: cell-based; details: bt-474, 48 h
Homo sapiens [15] = organism: Homo sapiens; test: Cytoprotective activity in BSO-stimulated human Friedreich's ataxia fibroblasts assessed as preservation of mitochondrial membrane potential at 5 uM after 12 hrs by JC-1 dye-based Zeiss fluorescent microscopic analysis
[16] = Cytotoxicity against human Friedreich's ataxia lymphocytes at 5 to 20 uM after 48 hrs by WST-1 assay
Homo sapiens [17] = organism: Homo sapiens; test: Cytoprotective activity in human Friedreich's ataxia lymphocytes assessed as reduction in DEM-induced oxidative stress preincubated for 16 hrs prior to DEM-stimulation measured after 6 hrs by trypan blue exclusion assay; assay type: functional; how it was run: as §2
Homo sapiens [18] = organism: Homo sapiens; test: Antioxidant activity in human Friedreich's ataxia lymphocytes assessed as suppression of DEM-induced lipid peroxidation after overnight incubation by flow cytometric analysis; assay type: functional; how it was run: as §1
[19] = Cytotoxicity against DEM-stimulated human Friedreich's ataxia lymphocytes assessed as effect on intracellular glutathione concentration at 1 to 10 uM; assay type: cell-based
BT-474 [20] = test: Cytotoxicity against human BT474 cells at 0.05 to 0.25 uM after 48 hrs by WST-1 assay; assay type: cell-based; details: bt-474, 48 h
[21] = Cytotoxicity against human Friedreich's ataxia lymphocytes at 0.05 to 0.25 uM after 48 hrs by WST-1 assay

Structure (SMILES) | Activity (Homo sapiens [1]) | Activity (Homo sapiens [2]) | Activity [3] | Activity (Homo sapiens [4]) | Activity [5] | Activity (Homo sapiens [6]) | Activity (Homo sapiens [7]) | Activity [8] | Activity [9] | Activity (Homo sapiens [18]) | other results
CCCCCCCCCCCCCC1=C(O)C(=O)C=C(NCCCCCC)C1=O | 2% | 27% | 18% | 38% | 43% | Active | 43% | 22% | 65% | – | –
COC1=C2CCCCCCCCCCCCCCCNC(=CC1=O)C2=O | 29% | 72% | 36% | 83% | 83% | – | 80% | 69% | 92% | Dose-dependent effect | Activity (Homo sapiens [10]): Dose-dependent effect; Activity [11]: Dose-dependent effect; inhibition [12]: inactive; inhibition [13]: inactive; Activity (BT-474 [14]): Non-toxic; Activity (Homo sapiens [15]): Active; Activity [16]: Non-toxic; Activity (Homo sapiens [17]): Dose-dependent effect; Activity [19]: Non-toxic
COC1=C2C[C@@H](C)C[C@H](OC)[C@H](O)[C@@H](C)/C=C(\C)[C@H](OC(N)=O)[C@@H](OC)/C=C\C=C(/C)C(=O)NC(=CC1=O)C2=O [GELDANAMYCIN] | – | – | – | – | – | – | – | – | – | – | Activity (BT-474 [20]): Toxic; Activity [21]: Toxic
CCCCCCCCCCCCCC1=C(OC)C(=O)C=C(NCCCCCC)C1=O | 14% | 61% | 20% | 70% | 66% | Active | 56% | 50% | 80% | Dose-dependent effect | –
